Experimental findings from ChEMBL document CHEMBL1955746, “Synthesis and P2Y₂ receptor agonist activities of uridine 5'-phosphonate analogues” (Bioorg Med Chem, 2012) are described below.

What is called EC50 is the concentration at which the effect is half-maximal. A word on the Emax: it is the maximal effect, on the per cent scale that the assay sets.

Structures are written as SMILES. Active and inactive are the calls of the source. The calls are words filed in the database; no cut-off is given here. Where only a bound is given, the exact number is not on record here.

What all share (assay type): functional, cell-based
For test [1], the target named is P2Y purinoceptor 4 (Homo sapiens) (UniProt P51582). Description: Agonist activity at human P2Y4 receptor expressed in human 1321N1 cells assessed as stimulation of PLC-induced [3H]inositol phosphate production at 100 uM after 30 mins by scintillation counting. An outline of the steps: (§1)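 Retrovirally generated stable 1321N1 lines labelled 16 h with 1.0 μCi [3H]myo-inositol in inositol-free DMEM. Analogues at 100 μM, 30 min at 37°C in Hepes pH 7.3/HBSS with LiCl. Total [3H]inositol phosphates taken by formic acid extraction and Dowex anion exchange, then scintillation counting. P2Y2 and P2Y4 responses expressed as % of 100 nM UTP; P2Y6 as % of 1 μM UDP. Mean ± S.E.M., ≥3 experiments.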
Sequence of P2Y purinoceptor 4 (Homo sapiens) (P51582 whole entry): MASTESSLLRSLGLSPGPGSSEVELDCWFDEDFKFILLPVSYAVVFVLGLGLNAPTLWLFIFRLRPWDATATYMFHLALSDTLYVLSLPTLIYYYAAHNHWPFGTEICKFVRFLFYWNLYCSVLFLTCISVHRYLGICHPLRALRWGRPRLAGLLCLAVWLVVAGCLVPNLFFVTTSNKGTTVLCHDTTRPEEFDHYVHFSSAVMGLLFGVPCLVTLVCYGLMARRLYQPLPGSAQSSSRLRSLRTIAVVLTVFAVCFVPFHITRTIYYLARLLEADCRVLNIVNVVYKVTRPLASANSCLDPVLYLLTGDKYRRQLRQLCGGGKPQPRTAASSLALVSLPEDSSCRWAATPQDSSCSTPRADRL

The target in test [2] is T1, P2Y purinoceptor 2 (Homo sapiens, UniProt P41231). Description: Agonist activity at human P2Y2 receptor expressed in human 1321N1 cells assessed as stimulation of PLC-induced [3H]inositol phosphate production after 30 mins by scintillation counting. An outline of the steps:
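Stable 1321N1 astrocytoma lines made by retroviral expression of the receptor. Cells plated 20,000/well two days ahead and labelled 16 h in serum-free, inositol-free DMEM with 1.0 μCi [3H]myo-inositol. Agonist added in HBSS with 100 mM Hepes pH 7.3 (five-fold stock) and 50 mM LiCl, 30 min at 37°C. Stopped with cold 50 mM formic acid, neutralized, Dowex columns. EC50 by non-linear regression, triplicates, ≥3 experiments.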

Test [3] concerns the target T1, P2Y purinoceptor 2. Description: Agonist activity at human P2Y2 receptor expressed in human 1321N1 cells assessed as stimulation of PLC-induced [3H]inositol phosphate production at 100 uM after 30 mins by scintillation counting relative to UTP. An outline of the steps:
as §1

Test [4] deals with P2Y purinoceptor 6 (Homo sapiens) (UniProt Q15077). As to the kind of experiment: Agonist activity at human P2Y6 receptor expressed in human 1321N1 cells assessed as stimulation of PLC-induced [3H]inositol phosphate production at 100 uM after 30 mins by scintillation counting. The essentials:
as §1

T1 sequence (P41231 whole entry): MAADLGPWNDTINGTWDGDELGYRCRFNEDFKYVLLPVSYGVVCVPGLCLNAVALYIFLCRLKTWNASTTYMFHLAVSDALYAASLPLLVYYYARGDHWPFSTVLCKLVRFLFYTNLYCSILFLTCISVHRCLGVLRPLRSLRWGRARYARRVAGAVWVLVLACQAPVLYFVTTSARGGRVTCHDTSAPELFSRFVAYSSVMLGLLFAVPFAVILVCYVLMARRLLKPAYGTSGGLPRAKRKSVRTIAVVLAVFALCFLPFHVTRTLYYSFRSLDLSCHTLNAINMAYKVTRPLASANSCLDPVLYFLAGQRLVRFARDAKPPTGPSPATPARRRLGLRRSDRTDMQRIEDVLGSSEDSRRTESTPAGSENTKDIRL
Sequence of P2Y purinoceptor 6 (Homo sapiens) (Q15077 whole entry): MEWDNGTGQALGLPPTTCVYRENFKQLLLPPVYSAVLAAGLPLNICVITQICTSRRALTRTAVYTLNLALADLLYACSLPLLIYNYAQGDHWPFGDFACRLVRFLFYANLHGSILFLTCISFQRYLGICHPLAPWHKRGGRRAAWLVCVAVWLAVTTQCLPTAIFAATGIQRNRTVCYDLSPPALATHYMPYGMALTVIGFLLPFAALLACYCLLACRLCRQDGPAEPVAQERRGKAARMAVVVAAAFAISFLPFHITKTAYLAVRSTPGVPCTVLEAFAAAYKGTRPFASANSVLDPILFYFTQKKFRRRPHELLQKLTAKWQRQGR

Take `O=c1[nH]c(=O)n([C@@H]2O[C@H](CCP(=O)(O)O)[C@@H](O)[C@H]2O)cc1-c1ccc(F)cc1`: the outcome in test [1] and in test [4] was inactive. The EC50 on P2Y purinoceptor 2 [2] came to 400 nM. For the same compound, at P2Y purinoceptor 2 [3], the maximal response (Emax) was 43%.

Turning to `Cc1ccc(-c2cn([C@@H]3O[C@H](CCP(=O)(O)O)[C@@H](O)[C@H]3O)c(=O)[nH]c2=O)cc1`, the outcome in test [1] and in test [4] was inactive. Also, at P2Y purinoceptor 2 [2], the EC50 worked out at 1000 nM. Further, at P2Y purinoceptor 2 [3], the Emax is 41%.

With `N[C@@H]1[C@H](O)[C@@H](CCP(=O)(O)O)O[C@H]1n1ccc(=O)[nH]c1=O`, the result in test [1] and in test [4] was inactive. Besides, the EC50 on P2Y purinoceptor 2 [2] was over 20000 nM. Moreover, at P2Y purinoceptor 2 [3], the Emax came to 9%.

In the case of `O=c1ccn([C@@H]2O[C@H](CCP(=O)(O)O)[C@@H](O)[C@H]2Cl)c(=O)[nH]1`, the outcome in test [1] and in test [4] was inactive. The concentration giving a half-maximal response (EC50) at P2Y purinoceptor 2 [2] is over 20000 nM. Moreover, on P2Y purinoceptor 2 [3], the Emax came out at 9%.

Take `O=c1[nH]c(=O)n([C@@H]2O[C@H](CCP(=O)(O)O)[C@@H](O)[C@H]2O)cc1-c1ccc2ccccc2c1`: the outcome in test [1] and in test [4] was inactive. Also, the 50% effective concentration (EC50) at P2Y purinoceptor 2 [2] stood at 2100 nM. The Emax at P2Y purinoceptor 2 [3] was determined as 54%.

For `O=c1[nH]c(=O)n([C@@H]2O[C@H](CCP(=O)(O)O)[C@@H](O)[C@H]2O)cc1-c1cccs1`, the result in test [1] and in test [4] was inactive. Further, the EC50 on P2Y purinoceptor 2 [2] is 500 nM. In addition, the maximal response (Emax) at P2Y purinoceptor 2 [3] came out at 35%.

As to `O=c1ccn([C@@H]2O[C@H](COP(=O)(O)OP(=O)(O)O)[C@@H](O)[C@H]2O)c(=O)[nH]1`, the outcome in test [4] was inactive.

Take `O=c1[nH]c(=O)n([C@@H]2O[C@H](CCP(=O)(O)O)[C@@H](O)[C@H]2O)cc1/C=C/c1ccccc1`: the outcome in test [1] and in test [4] was inactive. The EC50 on P2Y purinoceptor 2 [2] was 3100 nM. In addition, the Emax at P2Y purinoceptor 2 [3] turned out to be 41%.

Turning to `O=c1[nH]c(=O)n([C@@H]2O[C@H](CCP(=O)(O)O)[C@@H](O)[C@H]2O)cc1-c1csc2ccccc12`, the outcome in test [1] and in test [4] was inactive. Besides, the concentration for a half-maximal effect (EC50) on P2Y purinoceptor 2 [2] was over 20000 nM. Also, the maximal effect (Emax) on P2Y purinoceptor 2 [3] was found to be 45%.

In the case of `O=c1ccn([C@@H]2O[C@H](COP(=O)(O)OP(=O)(O)OP(=O)(O)O)[C@@H](O)[C@H]2O)c(=O)[nH]1` [URIDINE TRIPHOSPHATE], at P2Y purinoceptor 2 [2], the EC50 turned out to be 20 nM.

Consider `O=c1ccn([C@H]2[C@H](O)[C@H](O)[C@]3(CCP(=O)(O)O)C[C@H]23)c(=O)[nH]1`, for which the concentration for a half-maximal effect (EC50) on P2Y purinoceptor 2 [2] came out at 4000 nM.

`O=c1ccn([C@@H]2O[C@H](OCP(=O)(O)O)[C@@H](O)[C@H]2O)c(=O)[nH]1`: the outcome in test [1] and in test [4] was inactive. Moreover, the EC50 on P2Y purinoceptor 2 [2] is over 20000 nM. For the same compound, the Emax at P2Y purinoceptor 2 [3] is 19%.

For `O=c1ccn([C@@H]2O[C@H](CCP(=O)(O)O)[C@@H](O)[C@H]2O)c(=O)[nH]1`, the EC50 at P2Y purinoceptor 2 [2] turned out to be 5100 nM. In addition, the Emax on P2Y purinoceptor 2 [3] was 32%.

Regarding `O=c1[nH]c(=O)n([C@@H]2O[C@H](CCP(=O)(O)O)[C@@H](O)[C@H]2O)cc1-c1ccccc1`, the result in test [1] and in test [4] was inactive. Further, the EC50 on P2Y purinoceptor 2 [2] turned out to be 1500 nM. In addition, on P2Y purinoceptor 2 [3], the Emax was determined as 53%.

Turning to `O=c1[nH]c(=O)n([C@@H]2O[C@H](CCP(=O)(O)O)[C@@H](O)[C@H]2O)cc1-c1ccco1`, the result in test [1] and in test [4] was inactive. The EC50 at P2Y purinoceptor 2 [2] was determined as 700 nM. Also, at P2Y purinoceptor 2 [3], the Emax came out at 45%.
